Shown are actives, neighbours in structure and some others; about 2.8% of the full set was active somewhere.
NPY-Y1 antag: blocks the human neuropeptide Y Y1 receptor. 1% of 200,000 active. inhibition, % at 3.6 µM. AID 1040. P25929. HEK293-CNG Y1 cells, membrane potential fluorescence; NPY at EC95, then isoproterenol;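 active = inhibition above the campaign mean inhibition of all tested compounds plus 3 SD, cut at about 20% in these data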;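 note: 0% = DMSO wells given NPY plus isoproterenol and 100% = isoproterenol alone without NPY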
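Test system: HEK293 cells co-expressing NPY Y1 receptor and cyclic-nucleotide gated channel; Also added: NPY (25 nM), isoproterenol (1 µM), Ro 20-1724 (25 µM); Compound dosing: one concentration, 3.6 µM, in 0.4% DMSO; Timing: dye 3 h, compound 60 min room temperature, stimulation 45 min; Technique: Membrane-potential fluorescent dye readout.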
NPY-Y2 antag: antagonists of human neuropeptide Y receptor Y2; 0.99% of 140,000 active; inhibition, % at 2.7 µM; P49146; NPY-Y2 expressing cells, antagonist mode;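 note: 0% = vehicle with agonist challenge and 100% = reference antagonist with challenge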
Target sequence (P49146 whole entry, looked up): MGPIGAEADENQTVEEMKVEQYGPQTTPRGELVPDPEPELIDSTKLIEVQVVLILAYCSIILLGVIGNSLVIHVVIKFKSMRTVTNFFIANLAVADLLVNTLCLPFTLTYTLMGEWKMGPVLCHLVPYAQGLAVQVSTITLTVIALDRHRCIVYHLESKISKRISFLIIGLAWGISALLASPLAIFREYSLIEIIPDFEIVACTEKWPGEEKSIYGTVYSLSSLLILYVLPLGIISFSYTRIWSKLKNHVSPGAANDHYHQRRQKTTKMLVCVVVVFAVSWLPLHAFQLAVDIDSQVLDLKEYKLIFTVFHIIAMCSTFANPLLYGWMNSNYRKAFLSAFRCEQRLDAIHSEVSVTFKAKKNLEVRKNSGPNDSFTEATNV
NPY2 pot ag: potentiates or activates human NPY-Y2 receptor. 0.45% of 220,000 active. cells expressing NPY-Y2, potentiator/agonist read-out. activation, % at 3.6 µM. P49146; in the data active = activation above about 27%;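 note: cells stimulated with NPY near EC25 plus isoproterenol at EC100; 0% = vehicle plus submaximal agonist and 100% = vehicle plus saturating agonist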
NPY-Y1 PAM-ag: potentiators or agonists of human neuropeptide Y receptor Y1; P25929; NPY-Y1 expressing cells, potentiator/agonist activation; activation, % at 3.6 µM; 0.37% of 220,000 active; AID 1304; in the data active = activation above about 33%, passing the limit was not always enough;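 note: cells stimulated with NPY at EC10 then isoproterenol at EC100; 0% = low agonist plus stimulus and 100% = saturating agonist plus stimulus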
EP2 mod: modulates human prostaglandin E2 receptor EP2 signaling | P43116 | EP2-expressing cells, cAMP HTRF FRET, PGE2 co-stimulation | induction, % at 25 µM | 0.83% of 260,000 active | AID 940;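 active = compounds whose cAMP rise, as percent of the full-agonist control response, exceeds 60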;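 note: rat C6 glioma line stably carrying human EP2 under a CMV promoter; the protocol text gives 20 µM as final concentration; 100% = response of wells given 1 µM PGE2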
Target sequence (P43116 whole entry, looked up): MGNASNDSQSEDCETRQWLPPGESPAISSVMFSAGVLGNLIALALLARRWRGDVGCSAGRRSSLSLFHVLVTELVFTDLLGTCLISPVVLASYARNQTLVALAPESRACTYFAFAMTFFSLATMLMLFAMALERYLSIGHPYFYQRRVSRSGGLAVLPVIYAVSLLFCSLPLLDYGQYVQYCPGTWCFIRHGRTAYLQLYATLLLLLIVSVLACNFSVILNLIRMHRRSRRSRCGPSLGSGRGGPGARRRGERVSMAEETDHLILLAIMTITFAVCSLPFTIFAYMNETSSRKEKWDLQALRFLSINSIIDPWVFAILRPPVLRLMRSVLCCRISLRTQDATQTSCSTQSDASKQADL
PGE2 EP2 inh: blocks the human prostaglandin E2 receptor EP2; P43116; C6 glioma cells expressing human EP2, cAMP TR-FRET; cells stimulated with saturating PGE2; inhibition, % at 25 µM; 0.52% of 260,000 active;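 active = percent inhibition above 40 after rounding to a whole number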;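 note: rat C6 glioma host cells with rolipram phosphodiesterase inhibitor present; the protocol text gives 20 µM as final concentration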
NPY-Y1 ant conf: confirmation of human neuropeptide Y receptor Y1 antagonists; shares compounds with NPY-Y1 antag; HEK293-CNG NPY-Y1, membrane potential fluorescence, cAMP; NPY challenge against isoproterenol-raised cAMP; inhibition, % at 3.6 µM; 21% of 1,200 active; AID 1254; in the data active = inhibition above about 20%;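 note: 0% = vehicle with agonist plus stimulus and 100% = stimulus alone without agonist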
NPY-Y2 antag ct: human NPY-Y2 antagonism in NPY-Y1 counter-screen; shares compounds with NPY-Y1 antag; HEK293 NPY-Y2 CNG membrane potential fluorescence; cells given NPY, then isoproterenol; inhibition, % at 3.6 µM; 28% of 1,200 active; AID 1255;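 note: 0% = DMSO with agonist challenge and 100% = reference antagonist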
* = called active by the depositor; x = no result given. Cut-off read from the data, not from the text of the source, unless noted: active = inhibition above about 17%; inactive = the rest.

SMILES | NPY-Y1 antag | NPY-Y2 antag | NPY2 pot ag | NPY-Y1 PAM-ag | EP2 mod | PGE2 EP2 inh | NPY-Y1 ant conf | NPY-Y2 antag ct
COc1cccc(C2c3c(oc4ccccc4c3=O)C(=O)N2CCCN(C)C)c1OC (centres undefined) | 1 | -2 | -7 | 10 | 7 | 4 | x | x
O=C(CN1CCCCC1)Nc1ccc(C(F)(F)F)cc1Cl | x | x | -7 | -10 | 4 | 12 | x | x
CC(C)CC(COCc1cccc(Cl)c1)N1CCN(C(=O)c2ccc(C(F)(F)F)cc2)CCC1=O (centres undefined) | 27* | 13 | -3 | -9 | 33 | 8 | 14 | 7
O=C(CCn1cnc2ccccc21)NC1(c2ccc(F)cc2)CCCC1 | x | x | x | x | -8 | 1 | x | x
COc1ccc(Cc2noc(CN3CCN(C4CCc5ccccc5C4)CC3)n2)cc1OC (centres undefined) | 10 | x | -22 | -6 | -4 | 5 | x | x
CCN(CC)S(=O)(=O)c1ccc(Oc2ccc(S(=O)(=O)N(CC)CC)cc2)cc1 | 32* | 4 | -3 | -20 | 8 | 6 | 21* | 13
Cc1ccccc1Nc1scc(-c2ccc(Cl)cc2)[n+]1-c1ccccc1C | 36* | x | -4 | -6 | 34 | 4 | 9 | 11
Cc1nc2cc(-c3sccc3-n3cccc3)nn2c(C)c1C | 22* | 2 | -31 | -60 | 26 | x | 17 | 20*
O=C(NC(=S)Nc1ccc(CN2CCCCC2)cc1)c1cccc(OCc2ccccc2)c1 | 42* | x | -57 | -53 | 4 | 4 | 42* | 53*
N=c1c2c3c(sc2nc2n1CCCCC2)CCCCC3 | 20* | 9 | 8 | 10 | -6 | 14 | 2 | 6
CCCOc1ccc(S(=O)(=O)NCc2ccc(OC)cc2)cc1 | 28* | 9 | -42 | -43 | 10 | 9 | 9 | 12
CCC(C)(C)n1nnnc1CN(Cc1ccco1)Cc1cc2ccc(C)c(C)c2[nH]c1=O | x | x | x | x | 27 | 10 | x | x
COc1ccc(Cl)cc1NC(=O)CNc1ccccc1CN(C)C1CCCCC1 | 29* | x | -8 | -17 | 33 | 5 | 26* | 20*
COc1cc(NC(=O)CSc2nc(-c3ccccc3)nc3ccccc23)cc(OC)c1 | x | x | x | x | 24 | 6 | x | x
O=C(c1ccc(F)cc1F)N1CCC(O)(c2cccnc2)CC1 | x | x | x | x | -21 | 10 | x | x
CC(C)(C)c1ccc(CN2N=C(/C=C/c3ccccc3)CCC2=O)cc1 | 25* | x | -21 | -23 | 42 | 8 | 19 | 17
CCOc1cc(/C=N/N=C(\N)c2nonc2N)cc(Br)c1OCc1cccc2ccccc12 | 9 | 3 | -7 | -25 | 12 | 4 | x | x
O=C1/C(=C\c2ccc(Br)o2)Cc2ccccc21 | 25* | 13 | 14 | -22 | 28 | 9 | 16 | 7
COc1cccc(C2=NOC(C(=O)NCc3ccc(F)cc3)C2)c1 (centres undefined) | 23* | 13 | -47 | -55 | -38 | x | 15 | 24*
COc1ccc(OC(C)C(=O)Nc2ccccc2C(F)(F)F)cc1 (centres undefined) | 0 | 0 | 9 | -5 | 19 | 9 | x | x
COc1ccc(-c2cn(-c3ccc(OC)cc3)c3[n+]2-c2ccccc2CC3)cc1 | 8 | 5 | 16 | -25 | -13 | 3 | x | x
Nc1nn(-c2ccccc2)nc1C(=O)OCc1ccccc1F | 30* | x | -15 | -27 | -25 | 12 | 8 | 7
Cc1ccc(N(CC(=O)N2CCc3ccccc3C2)S(C)(=O)=O)cc1C | x | x | x | x | 2 | 8 | x | x
O=S(=O)(N1CCCCC1)n1c(Cc2ccccc2)nc2ccccc21 | 2 | 2 | 22 | 15 | 55 | 6 | x | x
C[C@H]1CN(Cc2ccco2)CCN1C(=O)c1cnccn1 | x | x | x | x | -20 | x | x | x
SMILES | NPY-Y1 antag | NPY-Y2 antag | NPY2 pot ag | NPY-Y1 PAM-ag | EP2 mod | PGE2 EP2 inh | NPY-Y1 ant conf | NPY-Y2 antag ct
CCCCOC(=O)Cn1c(=N)n(CCC)c2ccccc21 | 40* | 7 | -7 | 1 | 0 | 13 | 3 | 5
CC1CCN(c2nc3c(c(=O)[nH]2)CCN(Cc2cccc(Cl)c2)C3)CC1 | x | x | x | x | -20 | 7 | x | x
CCOC(=O)c1[nH]c(C)c(C(=O)OCC(=O)NC(=O)NC(C)(C)C)c1C | 21* | 0 | -8 | -7 | -12 | 7 | 0 | 2
CN1CCN(CCCC(=O)c2ccc(C3CCCC3)cc2)CC1 | 26* | 11 | -11 | -51 | -36 | 17 | 11 | 15
COCCn1nnnc1C(c1cc2ccc(C)cc2[nH]c1=O)N(Cc1ccccc1)Cc1ccco1 (centres undefined) | x | x | x | x | 24 | 9 | x | x
CCOc1ccccc1CNCc1ccc(C(=O)O)cc1 | -4 | x | -11 | -4 | 29 | 4 | x | x
O=C(NNC(=O)c1cnccn1)c1ccc(S(=O)(=O)N2CCCCC2)cc1 | x | x | x | x | -4 | 4 | x | x
Cc1ccc(C(C)C)c(OCCCN(C)Cc2ccccc2)c1 | 32* | 12 | -11 | -28 | 11 | 6 | 12 | 18*
CCCCCCn1ccc(=N)cc1 | 2 | 1 | -2 | -1 | 19 | 10 | x | x
Cc1ccc2[nH]c(=O)c(C(c3nnnn3C(C)(C)C)N(Cc3ccco3)CC3CCCO3)cc2c1 (centres undefined) | 5 | 1 | 2 | 6 | 13 | 9 | x | x
CC[C@@H](Cn1nc(-c2cccs2)oc1=O)NC(=O)Cn1nc(C)c2ccccc2c1=O | x | x | x | x | -47 | 11 | x | x
O=C(c1ccco1)N1CCN(S(=O)(=O)c2ccc(S(=O)(=O)NC3CCCC3)cc2)CC1 | 20* | 11 | 8 | -17 | 34 | 7 | 4 | 2
Cc1ccc2c(c1)-c1c(ssc1=S)C(C)(C)N2 | x | x | x | x | 57 | 14 | x | x
CCc1ccccc1NC(=O)CCSc1nc(-c2ccco2)cc(C(F)(F)F)n1 | x | x | x | x | 6 | 14 | x | x
CC(C)C(NC(=O)OC(C)(C)C)C(=O)NC(CCC(=O)OCc1ccccc1)C(N)=O (centres undefined) | -7 | x | 6 | 17 | -21 | 3 | x | x
COc1ccc(OC)c(/C=c2\sc3nc(-c4cccs4)nn3c2=O)c1 | 20* | 5 | -9 | -32 | 17 | 9 | 3 | 2
c1ccc(-n2cc(CN3CCCC(CN4CCCC4)C3)c(-c3ccc4c(c3)OCO4)n2)cc1 (centres undefined) | 32* | x | -25 | -36 | -33 | 10 | 14 | 27*
Cc1nnc(NC(=O)CSc2nc3sc4c(c3c(=O)[nH]2)CCCC4)s1 | x | x | x | x | 4 | 6 | x | x
C=CCSc1nnc(-c2cc3c(s2)-c2ccccc2CC3)o1 | 21* | 7 | -28 | -38 | 17 | 11 | 9 | 5
COc1ccc(-n2nnnc2SCC(=O)Nc2nc(C)c(C)s2)c(OC)c1 | x | x | x | x | -61 | 12 | x | x
Cn1ccnc1C1CCCCN1Cc1nc(-c2ccc3c(c2)OCO3)no1 (centres undefined) | 42* | x | -18 | -21 | -20 | 2 | 27* | 10

High-throughput results as filed in PubChem.
